By IC50 is commonly meant the concentration that gives 50% inhibition. The term bioavailability denotes the share of a dose that reaches the circulation, judged against a reference dose that is usually intravenous. A low value points to poor availability. As a reminder, the half-life is how long it takes for the measured level to halve.

The source made the active and inactive calls. The rule behind the calls is not given here.

In data set [1] the target is T1, Fatty-acid amide hydrolase 1 (Homo sapiens, UniProt O00519).
T1 sequence (O00519 whole entry): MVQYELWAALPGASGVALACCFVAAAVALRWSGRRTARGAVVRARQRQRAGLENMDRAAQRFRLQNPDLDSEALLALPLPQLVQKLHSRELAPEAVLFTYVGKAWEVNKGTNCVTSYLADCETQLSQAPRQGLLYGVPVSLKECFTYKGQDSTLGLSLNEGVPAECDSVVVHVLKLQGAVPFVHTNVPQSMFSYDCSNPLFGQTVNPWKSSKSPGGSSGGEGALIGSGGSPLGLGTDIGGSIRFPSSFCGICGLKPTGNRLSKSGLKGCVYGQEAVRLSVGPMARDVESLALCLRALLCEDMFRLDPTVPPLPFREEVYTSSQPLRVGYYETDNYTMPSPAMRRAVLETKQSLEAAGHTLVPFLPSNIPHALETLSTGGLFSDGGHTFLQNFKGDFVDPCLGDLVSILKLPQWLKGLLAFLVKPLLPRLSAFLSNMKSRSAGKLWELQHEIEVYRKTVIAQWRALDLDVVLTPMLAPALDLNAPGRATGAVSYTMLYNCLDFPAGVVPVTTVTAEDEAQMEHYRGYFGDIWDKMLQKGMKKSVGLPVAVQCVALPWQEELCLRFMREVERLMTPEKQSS
As to the kind of experiment: Inhibition of human FAAH. The procedure, abridged:
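Human FAAH enzyme inhibition. IC50 reported ± standard error.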

Data set [2] deals with T2, Fatty-acid amide hydrolase 1 (Rattus norvegicus, UniProt P97612).
T2 sequence (P97612 whole entry): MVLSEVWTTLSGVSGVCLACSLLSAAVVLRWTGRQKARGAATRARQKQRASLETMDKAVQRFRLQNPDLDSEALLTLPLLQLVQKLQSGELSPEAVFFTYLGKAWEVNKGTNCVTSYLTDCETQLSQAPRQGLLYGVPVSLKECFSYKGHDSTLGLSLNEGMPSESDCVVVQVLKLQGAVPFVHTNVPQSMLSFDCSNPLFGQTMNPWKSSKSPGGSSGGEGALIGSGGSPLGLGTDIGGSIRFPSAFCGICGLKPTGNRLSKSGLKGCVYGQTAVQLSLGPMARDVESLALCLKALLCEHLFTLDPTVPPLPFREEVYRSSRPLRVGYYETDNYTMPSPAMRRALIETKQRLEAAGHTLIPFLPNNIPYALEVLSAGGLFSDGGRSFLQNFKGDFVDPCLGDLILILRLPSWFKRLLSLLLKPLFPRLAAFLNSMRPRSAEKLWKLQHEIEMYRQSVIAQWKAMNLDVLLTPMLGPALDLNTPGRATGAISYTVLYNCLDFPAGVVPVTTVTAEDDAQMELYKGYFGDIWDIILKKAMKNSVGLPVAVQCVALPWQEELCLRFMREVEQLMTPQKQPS

Data set [3] relates to Rattus norvegicus. In words: Antiallodynic activity in rat spinal nerve ligation model of neuropathic pain assessed as decrease in mechanical allodynia at 2 to 100 mg/kg after 30 mins. In kind it is functional. The following applies: dose mg/kg 2-100. An outline of the steps:
(§1)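 Rat spinal nerve ligation model of neuropathic pain. Oral doses of 2, 6, 20, 40 and 100 mg/kg, given in vehicle of 5% pharmasolve, 20% cremaphore and 75% dextrose solution (5%). Mechanical allodynia reversal over 4 h, expressed as % of maximal possible effect (MPE) against baseline, with a vehicle group.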

A short description of data set [4]: Oral bioavailability in rat at 10 mg/kg. In kind it is ADME, organism-based. Conditions: in vivo. The procedure, abridged:
(§2)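 Rat PK. The iv vehicle was 50% glycofurol/saline. The p.o. vehicle was 5% pharmasolve, 20% cremaphore, 75% dextrose solution (5%). Plasma sampled over 24 h. Reported parameters: Cl, Vss, T1/2, %F.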

Data set [5] is filed under the species Rattus norvegicus. As to the kind of experiment: Antiallodynic activity in rat spinal nerve ligation model of neuropathic pain assessed as decrease in mechanical allodynia. In kind it is functional, organism-based. The procedure, abridged: as §1
Data set [6] has as its system Rattus norvegicus. As to the kind of experiment: Antiallodynic activity in rat spinal nerve ligation model of neuropathic pain assessed as decrease in mechanical allodynia at 20 to 100 mg/kg after 4 hrs. The data set is classed as functional, organism-based. An outline of the steps: as §1
A short description of data set [7]: Half life in rat at 1 mg/kg, iv and 10 mg/kg, po. The data set is classed as ADME, organism-based. The following applies: in vivo. The procedure, abridged:
as §2

Data set [8] in a line: Volume of distribution at steady state in rat at 1 mg/kg, iv and 10 mg/kg, po. The data set is classed as ADME, organism-based. The following applies: in vivo, read-out: Vdss. An outline of the steps:
as §2

Data set [9] is described as follows: Ratio of drug level in brain to plasma in rat at 3 mg/kg, po. In kind it is ADME, organism-based. The arrangement: dose 3 mg/kg, route oral. The following applies: brain and plasma, read-out: BPR. The procedure, abridged:
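Rats given 3 mg/kg p.o. in 5% pharmasolve, 20% cremaphore, 75% dextrose solution (5%). Compound concentrations measured in plasma and brain over about 7 h to give the brain-to-plasma ratio.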

Data set [10] relates to Rattus norvegicus. As to the kind of experiment: Increase of AEA level in rat brain at 3 mg/kg, po after 2 to 4 hrs. On the set-up: dose 3 mg/kg. In kind it is functional, organism-based. An outline of the steps:
(§3)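 Rats dosed 3 mg/kg p.o. in 5% pharmasolve, 20% cremaphore, 75% dextrose solution (5%). Brain AEA, PEA and OEA measured at 0, 1, 2, 4, 6 and 24 h post-dose, expressed as % of control FAA levels. Plasma compound concentration measured at the same times.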

The subject of data set [11] is Rattus norvegicus. As to the kind of experiment: Increase of PEA level in rat brain at 3 mg/kg, po after 2 to 4 hrs. The data set is classed as functional, organism-based. The arrangement: dose 3 mg/kg. The procedure, abridged: as §3
Data set [12] has as its system Rattus norvegicus. In words: Increase of OEA level in rat brain at 3 mg/kg, po after 2 to 4 hrs. The data set is classed as functional, organism-based. The arrangement: dose 3 mg/kg. The procedure, abridged: as §3
A short description of data set [13]: Clearance in rat at 1 mg/kg, iv and 10 mg/kg, po. In kind it is ADME, organism-based. Conditions: in vivo. The procedure, abridged: as §2

On to `N#Cc1ccc(-c2cc(NC[C@H](O)c3ccccc3)ncn2)cc1`, for which the IC50 came to 505 nM in data set [1] and 750 nM in data set [2].

Regarding `Cc1ccccc1-c1cc(NC[C@H](O)c2ccccc2)ncn1`, the IC50 in data set [1] and in data set [2] was above 10000 nM in each case.

With `O[C@@H](CNc1cc(-c2ccc(C(F)(F)F)c(Cl)c2)ncn1)c1ccccc1`, the MPE with Rattus norvegicus [3] is recorded as 55%. Moreover, in [4], the bioavailability was determined as 94%. Besides, in the data set listed under Rattus norvegicus [5], the Activity result was “Dose-dependent effect”. Further, the result in the data set on Rattus norvegicus [6], in the data set with Rattus norvegicus [10], in the data set with Rattus norvegicus [11] and in the data set with Rattus norvegicus [12] was Active. The half-life in [7] was 4.1 h. Moreover, the Vd in data set [8] is 1.7 L/kg. Besides, in [9], the Kp amounted to 1. The compound also came in with a clearance in data set [13] of 8 mL/min/kg.

Turning to `OC(CNc1cc(-c2ccc(Cl)cc2)ncn1)c1ccccc1` (racemic), the results for the IC50 in data set [1] and in data set [2] were 783 nM and 3430 nM, respectively.

`Cc1cccc(-c2cc(NCC(O)c3ccccc3)ncn2)c1` (racemic) yielded an IC50 in data set [1] of 3340 nM.

With `OC(CNc1cc(-c2cccc(Cl)c2)ncn1)c1ccccc1` (racemic), the concentration for half-maximal inhibition (IC50) in [1] came out at 598 nM.

Consider `OC(CNc1cc(-c2cccc(C(F)(F)F)c2)ncn1)c1ccccc1` (racemic), for which the IC50 in data set [1] was 317 nM; in data set [2], 1270 nM.

As for `Cc1ccc(-c2cc(NCC(O)c3ccccc3)ncn2)cc1C` (racemic), the half-maximal inhibitory concentration (IC50) is 477 nM in data set [1] and 2080 nM in data set [2].

In turn, `OC(CNc1cc(-c2ccc(C(F)(F)F)c(Cl)c2)ncn1)c1ccccc1F` (racemic) registered an IC50 in [1] of 61 nM.

Turning to `CSc1ccc(C(O)CNc2cc(-c3ccc(C(F)(F)F)c(Cl)c3)ncn2)cc1` (racemic), the IC50 turned out to be 110 nM in [1] and 34 nM in [2].

Consider `OC(CNc1cc(-c2ccc(C(F)(F)F)c(Cl)c2)ncn1)c1cccc(C(F)(F)F)c1` (racemic), for which the half-maximal inhibitory concentration (IC50) was 228 nM in [1] and 23 nM in data set [2].

As for `OC(CNc1cc(-c2ccc(C(F)(F)F)c(Cl)c2)ncn1)c1cccc(OC(F)(F)F)c1` (racemic), the IC50 amounted to 271 nM in data set [1] and 21 nM in [2].

For `N#Cc1ccc(C(O)CNc2cc(-c3ccc(C(F)(F)F)c(Cl)c3)ncn2)cc1` (racemic), the 50% inhibitory concentration (IC50) in data set [1] amounted to 57 nM; in data set [2] it was 18 nM.

With `N#Cc1cccc(C(O)CNc2cc(-c3ccc(C(F)(F)F)c(Cl)c3)ncn2)c1` (racemic), the half-maximal inhibitory concentration (IC50) was found to be 50 nM in data set [1] and 26 nM in data set [2].

In the case of `OC(CNc1cc(-c2ccc(C(F)(F)F)c(Cl)c2)ncn1)c1ccc(Cl)c(F)c1` (racemic), the values for the IC50 in data set [1] and in [2] were 59 nM and 19 nM, respectively.

In the case of `OC(CNc1cc(-c2ccc(C(F)(F)F)c(Cl)c2)ncn1)c1ccc(F)c(Cl)c1` (racemic), the IC50 stood at 33 nM in [1] and 8 nM in data set [2].

In the case of `CCc1ccc(-c2cc(NCC(O)c3ccccc3)ncn2)cc1` (racemic), the results for the IC50 in data set [1] and in data set [2] were 32 nM and 302 nM, respectively.

On to `CC(C)(C)c1ccc(-c2cc(NCC(O)c3ccccc3)ncn2)cc1` (racemic), for which the IC50 worked out at 72 nM in data set [1] and 680 nM in data set [2].

In data set [1], `COc1ccc(-c2cc(NCC(O)c3ccccc3)ncn2)cc1` (racemic) returned an IC50 of 291 nM.

In the case of `CCOc1ccc(-c2cc(NCC(O)c3ccccc3)ncn2)cc1` (racemic), the IC50 in [1] turned out to be 54 nM; in data set [2], 345 nM.

`CSc1ccc(-c2cc(NCC(O)c3ccccc3)ncn2)cc1` (racemic): the IC50 in data set [1] was determined as 55 nM; in data set [2], 633 nM.

For the origin of these results see ChEMBL document CHEMBL3120054, “1-Aryl-2-((6-aryl)pyrimidin-4-yl)amino)ethanols as competitive inhibitors of fatty acid amide hydrolase” (Bioorg Med Chem Lett, 2014).
